The source of these data is ChEMBL document CHEMBL1123359, “3,4-Dihydro-2-phenyl-2H-pyrano[2,3-b]pyridines with potent antirhinovirus activity” (1986).

Activity calls are given as the source filed them. The rule behind the calls is not given here.

The subject of test [1] is Human rhinovirus 1A. The test can be described thus: Concentration required to reduce Rhino virus type 1A induced plaque formation in HeLa cell culture to 50% of control. The class given is functional. The note with it: read-out: ID50 (the source's name). The method in brief:
(§1)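 HeLa monolayers were grown at 36 °C in Eagle's MEM with Earle's salts, 1% antibiotic and 7-10% heat-inactivated fetal calf serum, with serum cut to 1-2% for maintenance. Plaque reduction cultures were incubated 48-72 h at 33 °C. RV-1A was propagated in HeLa; RV-9 was ATCC VR489.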

Test [2] has as its system Human rhinovirus sp. The test can be described thus: Concentration required to reduce Rhino virus type 9 induced plaque formation in HeLa cell culture to 50% of control. The class given is functional. The note with it: read-out: ID50 (the source's name). The method in brief:
as §1

The test system of test [3] is Human rhinovirus sp. The test can be described thus: Concentration required to reduce Rhino virus type 64 induced plaque formation in HeLa cell culture to 50% of control. The class given is functional. Particulars: read-out: ID50 (the source's name). Put shortly:
as §1

The subject of test [4] is HeLa. The test can be described thus: Concentration required to reduce Rhino virus type 9 induced plaque formation in HeLa cell culture to 50% of control; The highest concentration tested failed to provide 50% protection. The class given is functional. Particulars: Homo sapiens, read-out: ID50 (the source's name). Put shortly:
(§2)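 HeLa monolayers were grown at 36 °C in Eagle's MEM with Earle's salts, 1% antibiotic and 7-10% heat-inactivated fetal calf serum, with serum cut to 1-2% for maintenance. Plaque reduction cultures were incubated 48-72 h at 33 °C. RV-1A was propagated in HeLa; RV-9 was ATCC VR489. Plaque counts as % of compound-free control were plotted against log concentration, and the 50% point was found by linear regression.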

Test [5] has as its system HeLa. The test can be described thus: Concentration required to reduce Rhino virus type 1A induced plaque formation in HeLa cell culture to 50% of control; The highest concentration tested failed to provide 50% protection. The class given is functional. The note with it: Homo sapiens, read-out: ID50 (the source's name). The method in brief: as §2
Test [6] deals with HeLa. The test can be described thus: The cell growth inhibition ( CGI) concentration denotes the lowest concentration at which the effect on HeLa cell colony formation became apparent. The class given is functional, Homo sapiens. Put shortly:
(§3)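 The assay scored effects of compound on the growth and morphology of HeLa cell colonies. HeLa stocks were kept in Eagle's MEM with Earle's salts, 1% antibiotic and 7-10% heat-inactivated fetal calf serum at 36 °C. The value is the lowest concentration at which a colony effect became apparent.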

In test [7] the test system is HeLa. The test can be described thus: Lowest concentration at which the effect on HeLa cell colony formation became apparent. The class given is functional, Homo sapiens. The method in brief: as §3
Test [8] in a line: Activity against mengovirus.; No activity. The class given is functional.
Test [9] can be described thus: Activity against polio type 2; No activity. The class given is functional.
Test [10] concerns HeLa. The test can be described thus: Concentration required to reduce Rhino virus type 64 induced plaque formation in HeLa cell culture to 50% of control; The highest concentration tested failed to provide 50% protection. The class given is functional. Particulars: Homo sapiens, read-out: ID50 (the source's name).

Turning to `Cc1ccc(C2CCc3cc(Br)cnc3O2)cc1` (stereo unspecified), the IC50 in [1] amounted to 70 nM; in [2], 390 nM; in [3] it was 230 nM.

`Clc1ccc(C2=CCc3cc(Br)cnc3O2)cc1Cl`: the figures for the IC50 in test [2], in [4] and in test [3] were 590 nM, more than 14000 nM and 12900 nM, respectively.

Regarding `CS(=O)(=O)c1cnc2c(c1)CCC(c1ccccc1)O2` (stereo unspecified), in test [5], the IC50 was more than 17000 nM.

With `Clc1ccc(C2C=Cc3cc(Cl)cnc3O2)cc1` (stereo unspecified), in test [6], the CGI amounted to 9 µM. Further, the IC50 stood at 180 nM in test [1], 2300 nM in [2] and 470 nM in test [3].

Regarding `Clc1ccc(C2CCc3cc(Br)cnc3O2)cc1Cl` (stereo unspecified), the CGI in [7] was 28 µM. Also, the IC50 in test [1] is 30 nM; in [2] it was 220 nM; in test [3], 60 nM. In addition, the result in [8] and in test [9] was inactive.

As for `Clc1ccc(C2CCc3cc(Br)cnc3O2)cc1` (stereo unspecified), the IC50 in test [1], in test [2] and in test [3] was 30 nM in each case.

Consider `CSc1cnc2c(c1)CCC(c1ccc(Cl)c(Cl)c1)O2` (stereo unspecified), for which the CGI in test [6] was determined as 15 µM. For the same molecule, the IC50 came to 120 nM in test [1], 150 nM in [2] and 30 nM in [3].

In the case of `Clc1cnc2c(c1)CCC(c1ccc(Cl)c(Cl)c1)O2` (stereo unspecified), the CGI in test [7] came to 16 µM. For the same molecule, the IC50 is 60 nM in test [1], 290 nM in [2] and 30 nM in test [3].

With `Brc1cnc2c(c1)CCC(c1ccccc1)O2` (stereo unspecified), the IC50 in test [1] amounted to 410 nM; in [2] it was 4760 nM; in [3], 3550 nM.

On to `Clc1ccc(C2CCc3cccnc3O2)cc1Cl` (stereo unspecified), for which the IC50 in test [1] is 70 nM; in [2], 2180 nM; in test [3], 640 nM.

Consider `Brc1cnc2c(c1)C=CC(c1ccccc1)O2` (stereo unspecified), for which the IC50 in test [1] is 1490 nM; in [10] it was more than 3470 nM; in [4], more than 3470 nM.

Consider `CCCCSc1cnc2c(c1)CCC(c1ccc(Cl)c(Cl)c1)O2` (stereo unspecified), for which the IC50 is 2830 nM in test [1], 6300 nM in test [2] and 1390 nM in [3].

As for `CS(=O)(=O)c1cnc2c(c1)CCC(c1ccc(Cl)c(Cl)c1)O2` (stereo unspecified), the CGI in test [7] was determined as 56 µM. Further, the IC50 in [1] turned out to be 470 nM; in test [2] it was 140 nM; in test [3] it was 10 nM.

For the molecule `CC1(c2ccc(Cl)c(Cl)c2)CCc2cc(Cl)cnc2O1` (stereo unspecified), the IC50 came to 1090 nM in [1], 580 nM in test [2] and 400 nM in [3].

In the case of `CS(=O)(=O)c1cnc2c(c1)CCC(c1ccc(Cl)cc1)O2` (stereo unspecified), the results for the IC50 in test [1], in test [2] and in [3] were 1420 nM, 1420 nM and 250 nM, respectively.

On to `C[S+]([O-])c1cnc2c(c1)CCC(c1ccc(Cl)c(Cl)c1)O2` (stereo unspecified), for which the IC50 in test [1] stood at 260 nM; in test [2], 30 nM; in [3] it was 9 nM.

Turning to `Clc1ccc(C2C=Cc3cc(Br)cnc3O2)cc1Cl` (stereo unspecified), the CGI in test [6] came to 14 µM. The IC50 was found to be 530 nM in [1], 110 nM in [2] and 60 nM in test [3].

Regarding `Clc1ccc(C2CCc3cc(Cl)cnc3O2)cc1` (stereo unspecified), the CGI in [7] is 35 µM. For the same molecule, the IC50 in [1] is 700 nM; in [2] it was 640 nM; in test [3], 110 nM.
